Data set [1] relates to IMR-32. In words: Concentration required to elicit ganglionic receptors measured using [86Rb+] flux functional assay in a human neuroblastoma-derived IMR-32 cell line. It is filed as cell-based. The gist of the method: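 Ganglionic-type (α3-containing) receptor function assessed as 86Rb+ flux in human neuroblastoma IMR-32 cells; EC50 reported as mean ± SEM, n = 3–5.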
Data set [2] is described as follows: Half-life was measured in (in vitro) dog liver slice experiments following intravenous administration to dogs. It is filed as ADME, organism-based, Canis lupus familiaris. The conditions noted are these: in vivo. The gist of the method: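 Beagle dogs were fasted overnight, with water available. They received 500 nmol/kg as a slow iv bolus into the saphenous vein. Jugular blood was sampled over 8 h, and plasma parent drug was measured by reverse-phase HPLC (electrochemical or derivatization/fluorescence detection).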

Data set [3] addresses Neuronal acetylcholine receptor subunit alpha-7 (Homo sapiens, UniProt P36544). The data set can be described thus: Bindind affinity value obtained by measuring the displacement of radioligand [125I]alpha-bungarotoxin from K-28 cells stably express human Nicotinic acetylcholine receptor alpha7. It is filed as cell-based.
For data set [4], the system named is IMR-32. The data set can be described thus: The maximal efficacy relative to 100 uM nicotine. It is filed as functional, Homo sapiens.
Data set [5] can be described thus: Half-life was measured in (in vitro) dog liver slice experiments. The conditions noted are these: dog liver slices. It is filed as ADME, Canis lupus familiaris. The gist of the method:
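Compounds at a final 12 μg/mL were incubated with dog liver slices at 37 °C for times up to 24 h. Medium was removed and frozen, then parent compound was quantified by HPLC. Half-life and % remaining at 24 h were reported.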

Data set [6] in a line: Oral bioavailability in dog. It is filed as ADME, organism-based, Canis lupus familiaris. As to conditions: in vivo. A digest of the protocol: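 Fasted beagle dogs (n = 3–6) received 500 nmol/kg by oral gavage or slow iv bolus. Jugular plasma was sampled over 8 h, and parent drug was measured by reverse-phase HPLC. Bioavailability is reported as mean ± SEM.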
Data set [7] concerns the target Neuronal acetylcholine receptor. In words: Binding affinity value obtained by measuring the displacement of radioligand [3H](-)-cytisine from a preparation of whole rat brain.
Data set [8] has as its system Mus musculus. The data set can be described thus: Minimum dose of the drug (intraperitoneal) required for elicited a statistically significant response in hypothermia assay. It is filed as functional. A digest of the protocol: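 Body temperature was taken by rectal probe inserted 3 cm, about 20 min after ip injection. The same mice had just completed a 15-min open-field activity session.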

Data set [9] relates to Mus musculus. In words: Minimum dose of the drug (intraperitoneal) required for elicited a statistically significant response in seizure assay. It is filed as functional.
For data set [10], the system named is Mus musculus. The data set can be described thus: Minimum dose of the drug (intraperitoneal) required that elicited a statistically significant response in mouse inhibitory avoidance assay. It is filed as functional. The gist of the method:
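Mice were dosed ip 15 min before training in a dark-light chamber, where entering the dark side was paired with a mild foot shock. The index of memory was latency to enter the dark chamber in a later test session.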

Data set [11] addresses Neuronal acetylcholine receptor. In words: Binding affinity value obtained by measuring the displacement of radioligand [3H](-)-cytisine from whole rat brain Nicotinic acetylcholine receptor.
Data set [12] concerns Mus musculus. The data set can be described thus: Minimum dose of the drug (intraperitoneal) required elicited a statistically significant response in locomotor activity assay; No significant effect at (0.0062-6.2) dose range. It is filed as functional, organism-based.

Calls of active or inactive are those of the source.

Neuronal acetylcholine receptor subunit alpha-7, sequence (P36544 whole entry): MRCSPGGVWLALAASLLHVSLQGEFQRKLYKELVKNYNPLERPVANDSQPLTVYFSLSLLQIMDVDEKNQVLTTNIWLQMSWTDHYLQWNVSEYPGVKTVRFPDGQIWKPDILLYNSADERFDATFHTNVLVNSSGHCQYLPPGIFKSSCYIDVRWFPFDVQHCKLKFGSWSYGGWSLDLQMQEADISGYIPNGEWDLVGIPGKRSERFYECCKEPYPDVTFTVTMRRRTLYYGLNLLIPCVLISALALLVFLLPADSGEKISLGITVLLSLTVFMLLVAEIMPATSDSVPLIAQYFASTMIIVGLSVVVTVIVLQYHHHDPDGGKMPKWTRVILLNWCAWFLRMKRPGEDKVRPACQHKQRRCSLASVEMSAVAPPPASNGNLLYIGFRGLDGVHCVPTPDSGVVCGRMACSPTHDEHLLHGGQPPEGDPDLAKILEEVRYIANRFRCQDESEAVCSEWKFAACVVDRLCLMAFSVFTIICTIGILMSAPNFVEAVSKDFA

Consider `Cc1ncccc1OC[C@@H]1CCCN1C`, for which the response in the data set on IMR-32 [1] was half-maximal at 25 µM (EC50). For the same molecule, the half-life – broadly, the time needed for the level to fall by half in the phase considered – was 0.31 h in [2] and 9 h in data set [5]. In addition, in [3], the Ki (commonly the equilibrium dissociation constant of an inhibitor or competing ligand from its target) is over 10 µM. This molecule came in with a Max in the data set with IMR-32 [4] of 29%. Besides, the bioavailability (in general, dose-corrected exposure relative to a reference, in per cent) in data set [6] was 5.8%.
With `CN1CCC[C@H]1COc1cccnc1`, in the data set on IMR-32 [1], the EC50 (commonly the concentration needed to bring the measured effect to its halfway point) amounted to 63 µM. The Ki in [3] came to 1.53 µM; in data set [7], 0.00028 µM. For the same molecule, the Max in the data set on IMR-32 [4] is 100%.
Take `Cc1cc([C@@H]2CCCN2C)on1` [ABT-418]: the EDmin was 19 µM/kg in the data set with Mus musculus [8], 62 µM/kg in the data set with Mus musculus [9] and 0.062 µM/kg in the data set on Mus musculus [10]. Further, in the data set on IMR-32 [1], the response was half-maximal at 64 µM (EC50). Further, the half-life was 0.21 h in data set [2] and 3 h in [5]. The affinity in data set [3], expressed as Ki, was 4.05 µM. The molecule further displayed a Max with IMR-32 [4] of 85%. The bioavailability in data set [6] turned out to be 1.2%.
In the case of `Cc1ncccc1OC[C@H]1CCCN1C`, the half-life in [2] was 0.61 h; in data set [5] it was 8.5 h. For the same molecule, the results for the Ki in data set [3] and in [11] were over 10 µM and 3 µM, respectively. The bioavailability in [6] came to 4.9%.
As for `Cc1ncccc1OC[C@@H]1CCCN1` [POZANICLINE], the results for the EDmin in the data set on Mus musculus [8], in the data set on Mus musculus [9] and in the data set with Mus musculus [10] were over 62 µM/kg, 774 µM/kg and 0.62 µM/kg, respectively. The EDmin entry with Mus musculus [12] was “inactive”. The midpoint of the response with IMR-32 [1], the EC50, lay at 150 µM. Further, the half-life is 1.6 h in data set [2] and over 24 h in data set [5]. In data set [3], this molecule came in with a Ki of over 10 µM. The same molecule had a Max with IMR-32 [4] of 8%. The bioavailability in data set [6] was found to be 61.5%.
As to `Cc1ncccc1OC[C@H]1CCCN1`, in the data set with IMR-32 [1], the concentration giving a half-maximal response (EC50) is 50 µM. The values for the half-life in data set [2] and in [5] were 1.4 h and over 24 h, respectively. In addition, the Ki in [3] was over 10 µM. In the data set on IMR-32 [4], this molecule came in with a Max of 11%. For the same molecule, in [6], the bioavailability was 66%.
Take `CN1CCC[C@H]1c1cccnc1` [NICOTINE]: the EDmin was 6.2 µM/kg in the data set on Mus musculus [8], 41 µM/kg in the data set with Mus musculus [9] and 0.62 µM/kg in the data set on Mus musculus [10]. Besides, the Max in the data set with IMR-32 [4] amounted to 100%.

Values taken from ChEMBL document CHEMBL1129931, “Structure-activity studies on 2-methyl-3-(2(S)-pyrrolidinylmethoxy) pyridine (ABT-089): an orally bioavailable 3-pyridyl ether nicotinic acetylcholine receptor ligand with cognition-enhancing properties” (J Med Chem, 1997).
